Compounds with a hit are over-represented: about 2.5% of the library has one in this group of screens.
TRPC4 potent: allosterically enhances the mouse TRPC4 cation channel; Q9QUQ5; HEK293 TRPC4beta/mu-opioid, DAMGO EC20, Fluo-4 Ca2+ flux; active compounds read high; B-score at 10 µM; 310,000 compounds, 0.42% hits;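 active = B-score of calcium response area above 5 SD of library B-scores, with initial fluorescence ratio within 5 SD of library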;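 also: B-score of integrated fluorescence ratio over time as area under calcium response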
Target sequence (Q9QUQ5 whole entry, looked up): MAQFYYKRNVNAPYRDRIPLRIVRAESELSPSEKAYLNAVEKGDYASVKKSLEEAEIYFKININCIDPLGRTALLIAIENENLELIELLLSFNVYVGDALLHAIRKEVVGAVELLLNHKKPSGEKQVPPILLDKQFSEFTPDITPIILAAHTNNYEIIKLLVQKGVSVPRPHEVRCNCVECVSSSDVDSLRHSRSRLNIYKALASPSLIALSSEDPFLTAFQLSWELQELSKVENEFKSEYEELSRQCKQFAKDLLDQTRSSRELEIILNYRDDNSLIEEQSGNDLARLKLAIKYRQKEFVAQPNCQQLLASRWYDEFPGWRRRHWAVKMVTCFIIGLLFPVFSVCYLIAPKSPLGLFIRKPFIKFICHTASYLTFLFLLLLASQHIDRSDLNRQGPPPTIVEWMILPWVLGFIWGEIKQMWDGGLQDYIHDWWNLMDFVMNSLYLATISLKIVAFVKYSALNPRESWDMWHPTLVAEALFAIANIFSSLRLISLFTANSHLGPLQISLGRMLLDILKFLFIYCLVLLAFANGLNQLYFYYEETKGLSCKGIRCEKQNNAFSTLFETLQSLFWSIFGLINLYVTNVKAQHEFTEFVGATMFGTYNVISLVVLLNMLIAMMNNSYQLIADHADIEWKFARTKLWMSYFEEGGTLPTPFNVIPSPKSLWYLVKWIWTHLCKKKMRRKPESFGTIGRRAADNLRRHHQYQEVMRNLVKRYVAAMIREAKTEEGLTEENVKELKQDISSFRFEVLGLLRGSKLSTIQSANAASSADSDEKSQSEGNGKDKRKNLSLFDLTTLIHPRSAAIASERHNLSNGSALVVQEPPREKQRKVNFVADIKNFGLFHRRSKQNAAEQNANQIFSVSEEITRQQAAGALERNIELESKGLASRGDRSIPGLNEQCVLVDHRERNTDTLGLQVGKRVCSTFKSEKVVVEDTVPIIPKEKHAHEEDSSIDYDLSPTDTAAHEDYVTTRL
TRPC4 inh: blocks the mouse TRPC4 cation channel | 300,000 compounds, 0.39% hits | B-score at 10 µM | HEK293 TRPC4beta/mu-opioid, DAMGO-evoked Fluo4 calcium flux; active compounds read low | Q9QUQ5 | AID 2247;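 active = B-score over 3 SD under the library average, no early fluorescence shift, positive overall ratio signal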
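Test system – stable TRPC4beta/mu-opioid receptor HEK293 cells · Probe or stimulus – DAMGO, a submaximal dose followed by a maximal one · Dosing – one concentration per compound · Signal – Fluo4 calcium fluorescence by kinetic imaging, 5 s 1 Hz baseline · Evaluation – per-well B score of integrated baseline-normalized Fluo4 ratio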
TRPC6 activator: activates the mouse TRPC6 cation channel | Q61143 | HEK293-TRPC6 membrane potential dye fluorescence; active compounds read high | B-score at 10 µM | 310,000 compounds, 0.13% hits;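 active = B-score of the integrated fluorescence ratio above library mean plus 3 SD, and starting fluorescence ratio within library mean plus 5 SD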;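 also: higher score means more depolarization so channel activation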
TRPC4 act: activators of mouse TRPC4 channel; Q9QUQ5; HEK293 TRPC4beta/mu-opioid, Fluo4 calcium fluorescence; active compounds read high; B-score at 10 µM; 310,000 compounds, 0.49% hits; AID 2237;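 active = B-score above 5 SD of library B-scores, and initial fluorescence ratio not above library mean plus 5 SD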;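 also: positive B-score marks a calcium rise read as TRPC4 activation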
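System – HEK293 cells stably co-expressing mouse TRPC4beta and mu-opioid receptor · Signal – Fluo4 calcium-sensitive dye fluorescence, kinetic, 1 Hz baseline · Benchmarks – buffer (low) and maximal DAMGO (high) · Read-out – B score of integrated fluorescence ratio per well · Incubation – dye loading 45 min room temperature, 110 s kinetic read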
Platelet DG rel: platelet dense granule release activity. human platelet-rich plasma, SFLLRN dense granule ATP release, luminescence. inhibition, %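 (compounds screened at 7.5 µM in platelet-rich plasma)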. 300,000 compounds, 0.22% hits. AID 1663;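 active = mean replicate score, as percent of positive control, at or above 50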
TRPC6 inh: blocks the mouse TRPC6 cation channel; HEK293-TRPC6, membrane potential dye, ACh-evoked depolarization; active compounds read low; AID 2553; B-score at 10 µM; 310,000 compounds, 1.1% hits; Q61143;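 active = B-score under library mean minus 3 SD, initial fluorescence not abnormally high, positive integrated signal ratio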;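 also: B-score derived from integrated fluorescence ratio over the kinetic read; more negative B-score means stronger inhibition of depolarization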
TRPC4 sel inh 2: second check of whether TRPC6 inhibitors also affect mouse TRPC4. AID 2776. HEK293 TRPC4/MOR, membrane potential dye fluorescence; channel activated by saturating DAMGO dose. shares compounds with TRPC6 inh. inhibition, % at 10 µM. 920 compounds, 42% hits;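 active = compounds whose fluorescence signal differed from control wells by over 3 SD, either direction, in both duplicate plates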
TRPC4 spec: mouse TRPC4 off-target activity of TRPC6 inhibitors. shares compounds with TRPC6 inh. HEK293 TRPC4/mu-opioid, membrane potential fluorescence. AID 2777. activity change, negative = inhibition, % at 10 µM. 920 compounds, 61% hits;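 active = rise or fall in signal beyond 3 SD of buffer-only wells in both replicate plates, either sign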;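 also: integrated kinetic ratio of fluorescence range over baseline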
HEK293 MPD ctr 2-1: second check of TRPC6 inhibitor effects in parental HEK293 cells; shares compounds with TRPC6 inh; parental HEK293 membrane potential dye fluorescence; maximal acetylcholine challenge after compound addition; signal change vs control, % at 10 µM; 920 compounds, 31% hits; AID 2779;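 active = membrane potential signal moving either way by over 3 SD of the maximum-effect control, in both duplicate plates, meaning non-specific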
HEK293 MPD ctr-1: counter-screen for TRPC6 inhibitors: effect in parental HEK293 cells; shares compounds with TRPC6 inh; membrane potential signal change, % at 10 µM; parental HEK293 membrane potential dye fluorescence; 920 compounds, 60% hits;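 active = membrane potential signal shifting up or down by more than 3 SD of buffer-only wells, on both duplicate plates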
HEK293 MPD ctr-2: counter-screen for TRPC6 modulators: effect in parental HEK293 cells; shares compounds with TRPC6 inh; membrane potential dye fluorescence; membrane potential signal change, % at 10 µM; 2,400 compounds, 51% hits; AID 488924;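 active = membrane potential signal moves up or down beyond 5 SD from buffer-only wells, on both duplicate plates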
HEK293 MPD ctr 2-2: second counter-screen for TRPC6 modulators: effect in parental HEK293 cells; membrane potential dye fluorescence; after compound, maximal acetylcholine stimulation; shares compounds with TRPC6 inh; inhibition, % at 10 µM; 2,400 compounds, 14% hits;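 active = membrane potential signal drops by more than 5 SD from the mean control signal, in both duplicate plates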;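 also: plate controls were acetylcholine ECmax control wells for no effect and buffer only wells for full effect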
TRPC4 ctr mod: selectivity of TRPC6 modulators against mouse TRPC4. shares compounds with TRPC6 inh. HEK293 TRPC4/mu-opioid, membrane potential fluorescence. percent change from control (negative = decrease, positive = increase), % at 10 µM. 2,400 compounds, 69% hits. AID 488927;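 active = membrane potential signal moved up or down beyond 5 SD of buffer control wells, in both duplicate plates, actives on both sides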;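 also: plate controls were assay buffer wells for no effect and DAMGO maximal-effect wells for full effect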
TRPC4/MOR inh 2: second check of whether TRPC6 modulators also affect mouse TRPC4; shares compounds with TRPC6 inh; 2,400 compounds, 55% hits; inhibition, % at 10 µM; AID 488928; HEK293 TRPC4/mu-opioid, membrane potential dye fluorescence; stimulated with maximal-effect DAMGO;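 active = drop in membrane potential signal beyond 5 SD of the control wells in both duplicate plates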;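 also: TRPC4 counter screen for TRPC6 hits run under conditions tuned for TRPC6 not TRPC4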
TRPC6 inh conf: mouse TRPC6 inhibitor confirmation; shares compounds with TRPC6 inh; HEK293-TRPC6, membrane potential dye, ACh-evoked depolarization; inhibition, % at 10 µM; 3,300 compounds, 43% hits; AID 488960;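 active = fluorescence ratio falls more than 5 SD below the full-stimulation control mean, in both duplicate runs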;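 also: integrated fluorescence ratio of peak minus minimum over baseline after agonist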
TRPC6 act conf: confirmation of mouse TRPC6 activators; activation, % at 10 µM; shares compounds with TRPC6 inh; HEK293-TRPC6 membrane potential dye fluorescence, FDSS; AID 488961; 2,800 compounds, 11% hits;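 active = ratio signal rise beyond 5 SD above unstimulated control wells' mean, seen in both duplicate runs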;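 also: plate controls were buffer EC0 wells for no effect and acetylcholine ECmax response for full effect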
Active calls of the source: *.

CCn1c(SC)nnc1C1CCN(CC(=O)Nc2ccccc2N2CCOCC2)CC1 was read as TRPC4 potent inactive, TRPC4 inh inactive, TRPC6 activator inactive, TRPC4 act inactive, Platelet DG rel -5, TRPC6 inh -5.4*, HEK293 MPD ctr-2 inactive, HEK293 MPD ctr 2-2 inactive, TRPC4 ctr mod inactive, TRPC4/MOR inh 2 inactive, TRPC6 inh conf inactive and TRPC6 act conf inactive.
`CN(C)S(=O)(=O)c1cccc(C(=O)Nc2ccc(S(=O)(=O)N3CCCC3)cc2)c1` gave TRPC4 potent inactive, TRPC6 activator inactive, TRPC4 act inactive, Platelet DG rel -1, TRPC6 inh -5.2*, HEK293 MPD ctr-2 inactive, HEK293 MPD ctr 2-2 inactive, TRPC4 ctr mod inactive, TRPC4/MOR inh 2 inactive, TRPC6 inh conf inactive and TRPC6 act conf inactive.
Screening CCOC(=O)C1CCN(c2nc3cc(OC)ccc3cc2C#N)CC1 returned TRPC4 potent inactive, TRPC4 inh inactive, TRPC6 activator inactive, TRPC4 act inactive, Platelet DG rel 2 and TRPC6 inh inactive.
Screening CCN1CCN(C(=O)c2cc(COc3ccc(F)cc3F)on2)[C@@H](C)C1=O returned TRPC4 potent inactive, TRPC4 inh inactive, TRPC6 activator inactive, TRPC4 act inactive, Platelet DG rel -5 and TRPC6 inh inactive.
`O=C(Oc1ccccc1Cl)c1ccc2c(=O)n3c(nc2c1)CCC3` gave TRPC4 potent inactive, TRPC4 inh inactive, TRPC6 activator inactive, TRPC4 act inactive, Platelet DG rel -2, TRPC6 inh -5.4*, HEK293 MPD ctr-2 inactive, HEK293 MPD ctr 2-2 inactive, TRPC4 ctr mod inactive, TRPC4/MOR inh 2 inactive, TRPC6 inh conf inactive and TRPC6 act conf inactive.
`COc1cc(OC)c(C(=O)Nc2ccncc2)cc1OC` gave TRPC4 potent inactive, TRPC4 inh inactive, TRPC6 activator inactive, TRPC4 act inactive, Platelet DG rel 5, TRPC6 inh -5.1*, HEK293 MPD ctr-2 inactive, HEK293 MPD ctr 2-2 72%*, TRPC4 ctr mod -8.5%*, TRPC4/MOR inh 2 36%*, TRPC6 inh conf 46%* and TRPC6 act conf inactive.
For COc1cc(OC)cc(C(=O)N2CCN(Cc3ccccc3Br)CC2)c1 the results were TRPC4 potent inactive, TRPC4 inh inactive, TRPC6 activator inactive, TRPC4 act inactive, Platelet DG rel -11 and TRPC6 inh inactive.
O=C(O)CCCC(=O)N1CCc2cc(S(=O)(=O)NCc3ccc(F)cc3)ccc21 was read as TRPC4 potent inactive, TRPC4 inh inactive, TRPC6 activator inactive, TRPC4 act inactive, Platelet DG rel -8 and TRPC6 inh inactive.
Screening Cc1ccc(C2C(C#N)=C(N)Oc3cc(N)ccc32)cc1 (stereo unspecified) returned TRPC4 potent inactive, TRPC4 inh inactive, TRPC6 activator 13*, TRPC4 act inactive, Platelet DG rel 12, TRPC6 inh inactive, HEK293 MPD ctr-2 inactive, HEK293 MPD ctr 2-2 inactive, TRPC4 ctr mod inactive, TRPC4/MOR inh 2 inactive, TRPC6 inh conf inactive and TRPC6 act conf inactive.
O=C(O)c1ccc(-c2ccc(/C=N/Nc3ccc([N+](=O)[O-])cc3)o2)cc1 was read as TRPC4 potent 19*, TRPC4 inh inactive, TRPC6 activator 43*, TRPC4 act 121*, Platelet DG rel 13, TRPC6 inh inactive, HEK293 MPD ctr-2 active, HEK293 MPD ctr 2-2 inactive, TRPC4 ctr mod 310%*, TRPC4/MOR inh 2 inactive, TRPC6 inh conf inactive and TRPC6 act conf 484%*.
Screening Cc1cnc(C(=O)NCC(c2ccccc2)c2ccccc2)cn1 returned TRPC4 potent inactive, TRPC4 inh inactive, TRPC6 activator inactive, TRPC4 act inactive, Platelet DG rel 30 and TRPC6 inh inactive.
Screening O=C(/C(N=Nc1cccc([N+](=O)[O-])c1)=C(/O)c1ccc(Br)cc1)C(F)(F)F returned TRPC4 potent inactive, TRPC4 inh inactive, TRPC6 activator inactive, TRPC4 act inactive, Platelet DG rel 10, TRPC6 inh -8.2*, TRPC4 sel inh 2 75%*, TRPC4 spec 8.5%*, HEK293 MPD ctr 2-1 inactive, HEK293 MPD ctr-1 5.2%*, TRPC6 inh conf 81%* and TRPC6 act conf inactive.
CC(C)(C)NC(=O)c1nc2nc(-c3ccccc3)cc(C(F)(F)F)n2n1 was read as TRPC4 potent inactive, TRPC4 inh inactive, TRPC6 activator inactive, TRPC4 act inactive, Platelet DG rel -8 and TRPC6 inh inactive.

Bioassay records from PubChem BioAssay.
